Inconclusive results are not listed.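 Rule for the calls, unless noted: active = cell viability at or below a set limit in both duplicate runs, the limit being the all-compound median minus 4 SD (cut at about 23% in these data, passing the limit was not always enough); inconclusive = no clear call, values can overlap the other calls; inactive = the rest.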
Assays:
[1] = OD615 S. cerevisiae growth inhibition, permissive medium, pilot counter-assay, permissive growth control for S. cerevisiae lifespan shortening project (AID 705;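 active = growth inhibition above 25% in both replicates, a cutoff set 3 SD above the mean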); conditions: OD615, 24 h, at 10 µM, stronger effect = higher value
Summary of the method: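 System – S. cerevisiae with engineered DeaD lifespan system · Buffer or medium – SC raffinose/galactose permissive medium · Schedule – cells pre-grown 4 h, then 24 h compound exposure, 30 °C humidified · Technique – culture turbidity as optical density at 615 nm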

[2] = Restrictive medium S. cerevisiae growth inhibition, OD615, pilot screen of yeast lifespan reduction project, restrictive growth control (AID 706;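 active = growth inhibition above a set limit, 3 SD over mean compound inhibition, in both replicates, cut at about 43% in these data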;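 note: modified DeaD lifespan yeast strain shifted to restrictive glucose medium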); conditions: OD615, 48 h, at 10 µM, stronger effect = higher value
Summary of the method: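 Material: engineered S. cerevisiae DeaD strain / Medium: glucose-based CSMM-D restrictive medium / Compound: single dose of 10 µM compound final, 0.25% DMSO / Timing: 4 h pre-incubation, 48 h exposure at 30 °C / Technique: OD615 absorbance reading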

[3] = viability gain of MRP-1-high H69AR cells under doxorubicin, pilot screen, MRP-1 activator project, CellTiter-Glo, duplicate (AID 807;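 active = viability increase at or above a cutoff of the median across tested compounds plus 3 SD, cut at about 8.5% in these data, passing the limit was not always enough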;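 note: compound pretreatment 18-22 h then 72 h combined with doxorubicin; 0% = doxorubicin alone and 100% = vehicle without doxorubicin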); conditions: H69AR viability with doxorubicin, CellTiter-Glo luminescence; at 10 µM; stronger effect = higher value
[4] = growth suppression of beta-catenin knockout HCT116, pilot screen, human colon tumor cells (AID 823); conditions: CellTiter-Glo, 60 h, at 10 µM, stronger effect = lower value;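 note: 0% = wells killed by 20 µM Hyamine and 100% = untreated DMSO cell wells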
[5] = growth suppression of PTEN-deleted HCT116, pilot screen, cell-based, HCT116 clonal line, CellTiter-Glo (AID 824;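 active = viability at or below 27.92% in each of two runs, the all-compound median minus 4 SD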;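 note: 0% = 20 µM Hyamine control and 100% = vehicle cell control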); conditions: 60 h, at 10 µM, stronger effect = lower value
[6] = inhibitors of the yeast RAM network, pilot screen, dse1pr::URA3 reporter, 5-FOA selection (AID 869;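 active = inhibition over a set limit, the all-compound mean plus 3 SD, in both replicate runs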;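 note: 0% = DMSO wells with no growth and 100% = 10 µM 1-NA-PP1 with full growth; RAM network block rescues cells from 5-FOA so hits raise OD615 growth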); conditions: S. cerevisiae dse1pr::URA3 5-FOA growth, OD615, 2 d; at 10 µM; stronger effect = higher value; strain carries analog-sensitive mutant Cbk1 kinase
[7] = RAM signaling pathway blockade in yeast – S. cerevisiae, Pdr1DBD-CYC8 efflux-inhibited sensitized strain, primary screen (AID 1298;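 active = RAM network inhibition above 8.4% in each of two replicates, 3 SD over the compound average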;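 note: 0% = DMSO untreated cells without growth and 100% = 10 µM 1-NA-PP1 full growth; higher means more yeast growth rescued from 5-FOA killing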); conditions: S. cerevisiae cbk1-as DSE1-URA3 strain, 5-FOA growth OD615, 2 d; at 50 µM; stronger effect = higher value

O=C(Nc1ccccc1C(=O)NCc1ccco1)c1ccccc1
inactive: growth inhibition [1] -21.8% | growth inhibition [2] -6.89% | viability increase [3] -3.16% | viability [4] 100% | viability [5] 90.5% | inhibition [6] 1.55% | RAM network inhibition [7] 8.28%

CCS(=O)(=O)Nc1cc(-c2nc3cccnc3s2)ccc1C
inactive: growth inhibition [1] -6.48% | growth inhibition [2] 12.5% | viability increase [3] -3.94% | viability [4] 100% | viability [5] 82.8% | inhibition [6] 1.89% | RAM network inhibition [7] 5.32%

Cc1cnn(-c2ccc3nnc(-c4ccc(Br)cc4)n3n2)c1
inactive: growth inhibition [1] -5.48% | growth inhibition [2] -11.2% | viability increase [3] -4.96% | viability [4] 85.9% | viability [5] 84.1% | inhibition [6] 1.4% | RAM network inhibition [7] 3.52%

O=C(C1CCN(S(=O)(=O)c2ccc(F)cc2)CC1)N1CC=C(c2ccccc2)CC1
inactive: growth inhibition [1] -0.895% | growth inhibition [2] -21% | viability increase [3] -2.73% | viability [4] 91% | viability [5] 89.7% | inhibition [6] 1.03% | RAM network inhibition [7] 1.27%

CCOc1ccc(N(C(C)C(=O)Nc2ccc(OC)cc2)S(C)(=O)=O)cc1 (stereo not drawn)
inactive: growth inhibition [1] -10.2% | growth inhibition [2] -1.65% | viability increase [3] 0.78% | viability [4] 103% | viability [5] 90.2% | inhibition [6] 1% | RAM network inhibition [7] 3.17%

O=C(CC1NCCNC1=O)OCCCc1ccccc1 (stereo not drawn)
inactive: growth inhibition [1] -0.955% | growth inhibition [2] -2.82% | viability increase [3] 0.07% | viability [4] 99.1% | viability [5] 99.9% | inhibition [6] 1.09% | RAM network inhibition [7] 5.29%

O=C(CSc1nc2c(c(=O)n1-c1ccc(Br)cc1)SCC2)NCC1CCCO1 (stereo not drawn)
inactive: growth inhibition [1] -11.1% | growth inhibition [2] -8.53% | viability increase [3] -1.02% | viability [4] 97.9% | viability [5] 101% | inhibition [6] 1.69% | RAM network inhibition [7] 2.63%

CCc1cc2c(=O)c(Oc3ccccc3F)c(C)oc2c(CN(C)C)c1O
inactive: growth inhibition [1] -5.07% | growth inhibition [2] 9.37% | viability increase [3] -7.21% | viability [4] 95.2% | viability [5] 89.1% | inhibition [6] 3.73% | RAM network inhibition [7] 6.03%

CSC1=N/C(=C\c2ccc(C)o2)C(=O)S1
inactive: growth inhibition [1] -2.35% | growth inhibition [2] 1.15% | viability increase [3] -2.31% | viability [4] 104% | viability [5] 102% | inhibition [6] 0.93% | RAM network inhibition [7] -0.21%

Cc1ccc(Cl)cc1NC(=O)Cn1cc2c(n1)CCCC2
inactive: growth inhibition [1] -3.65% | growth inhibition [2] 8.66% | viability increase [3] -2.72% | viability [4] 110% | viability [5] 97% | inhibition [6] -0.18% | RAM network inhibition [7] 0.23%

O=C1c2ccccc2C(Nc2cccnc2)N1Cc1ccc2c(c1)OCO2 (stereo not drawn)
inactive: growth inhibition [1] 7.46% | growth inhibition [2] 3.33% | viability increase [3] -2.21% | viability [4] 94.1% | viability [5] 104% | inhibition [6] 0.205% | RAM network inhibition [7] 1.74%

c1ccc(Cn2ncc3ccccc32)cc1
inactive: growth inhibition [1] -3.05% | growth inhibition [2] 4.4% | viability increase [3] -1.05% | viability [4] 94.8% | viability [5] 98% | inhibition [6] -0.165% | RAM network inhibition [7] -0.97%

CCC(=O)Nc1c(OC(=O)CC)ccc2c(C)cc(=O)oc12
inactive: growth inhibition [1] 5.45% | growth inhibition [2] 4.76% | viability increase [3] -2.02% | viability [4] 105% | viability [5] 88.7% | inhibition [6] 0.835% | RAM network inhibition [7] -0.83%

COc1cc(/C=N/n2cnnc2)ccc1OCCOc1ccccc1
inactive: growth inhibition [1] 0.295% | growth inhibition [2] 1.02% | viability increase [3] -3.68% | viability [4] 104% | viability [5] 91.8% | inhibition [6] 3.07% | RAM network inhibition [7] 5.62%

COc1cccc(CNC(=O)CCS(=O)(=O)c2cccc3nonc23)c1
inactive: growth inhibition [1] -13.5% | growth inhibition [2] -21.2% | viability increase [3] -3.04% | viability [4] 93.2% | viability [5] 91% | inhibition [6] 1.75% | RAM network inhibition [7] 0.46%

Fc1ccccc1COc1cccc(/C=N/n2cnnc2)c1
inactive: growth inhibition [1] 2.62% | growth inhibition [2] 11.6% | viability increase [3] 0.12% | viability [4] 96.2% | viability [5] 84.9% | inhibition [6] 0.35% | RAM network inhibition [7] 0.15%

CCOC(=O)CSc1nc2sc(C(=O)O)c(C)c2c(=O)[nH]1
inactive: growth inhibition [1] 0.2% | growth inhibition [2] -4.45% | viability increase [3] -1.82% | viability [4] 102% | viability [5] 103% | inhibition [6] 1.92% | RAM network inhibition [7] 3.85%

CS(=O)(=O)c1ccc(C(=O)NC2CCOC2=O)cc1 (stereo not drawn)
inactive: growth inhibition [1] -2.63% | growth inhibition [2] -3.86% | viability increase [3] -1.85% | viability [4] 102% | viability [5] 97.6% | inhibition [6] -0.295% | RAM network inhibition [7] 4.25%

COc1ccc(C(=O)NCC(c2cccnc2)N2CCN(c3ccccc3)CC2)cc1OC (stereo not drawn)
inactive: growth inhibition [1] -5.73% | growth inhibition [2] 0.095% | viability increase [3] -2.1% | viability [4] 97.6% | viability [5] 93.1% | inhibition [6] 1.5% | RAM network inhibition [7] 2.74%

CCn1c(C2CC(=O)N(Cc3ccccc3)C2)nc2ccccc21 (stereo not drawn)
inactive: growth inhibition [1] 7.85% | growth inhibition [2] 7.52% | viability increase [3] -2.06% | viability [4] 102% | viability [5] 91.3% | inhibition [6] -0.3% | RAM network inhibition [7] 4.25%

CC(=O)Nc1ccc(S(=O)(=O)Nc2nc(C)cc(-n3nc(C)cc3C)n2)cc1
inactive: growth inhibition [1] -8.39% | growth inhibition [2] -6.55% | viability increase [3] -1.84% | viability [4] 102% | viability [5] 102% | inhibition [6] 1.25% | RAM network inhibition [7] 2.89%

CCOC(=O)c1ccc(CSc2n[nH]c(C)n2)o1
inactive: growth inhibition [1] -3.09% | growth inhibition [2] -7.67% | viability increase [3] -2.58% | viability [4] 97.7% | viability [5] 96.7% | inhibition [6] -1.18% | RAM network inhibition [7] 1.95%

Oc1c(C(c2cccc(F)c2)N2CCN(Cc3ccccc3)CC2)sc2ncnn12 (stereo not drawn)
inactive: growth inhibition [1] -6.58% | growth inhibition [2] 3.16% | viability increase [3] -0.83% | viability [4] 87.7% | viability [5] 80.7% | inhibition [6] 0.05% | RAM network inhibition [7] -2.27%

O=C1CC(c2nc3ccccc3[nH]2)CN1c1cccc(C(F)(F)F)c1 (stereo not drawn)
inactive: growth inhibition [1] -1.92% | growth inhibition [2] 4.75% | viability increase [3] 6.49% | viability [4] 86% | viability [5] 76.5% | inhibition [6] 1.1% | RAM network inhibition [7] -2.12%

Source: PubChem BioAssay
